From ChEMBL document CHEMBL1152702, “Synthesis and biological evaluation of some new 1,4-dihydropyridines containing different ester substitute and diethyl carbamoyl group as anti-tubercular agents” (Bioorg Med Chem, 2009)
Values after ≈ are worked out from the molar mass of the structure shown.

Experiments:
[1] = test system: Mycobacterium tuberculosis; assay: Antimycobacterial activity against Mycobacterium tuberculosis H37Rv ATCC 27294 after 21 days by agar proportion method; type: functional; conditions: 504 h
In short: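 Agar proportion method on Middlebrook 7H10 with glycerol and OADC, compounds added from DMSO solutions at […]. H37Rv was grown in 7H9 broth at 37 °C for 4–7 days and adjusted to McFarland no. 1. The 10^-2 and 10^-4 dilutions were the inocula. MIC was read after 21 days at 37 °C under 5–7% CO₂.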

[2] = Antagonist activity at calcium channel in guinea pig ileum assessed as inhibition of KCl-induced contraction of ileal longitudinal smooth muscle pretreated 15 mins before KCl challenge; type: functional, tissue-based; conditions: Cavia porcellus

| Structure (SMILES) | MIC [1] [µM] | IC50 [2] [µM] |
| --- | --- | --- |
| CCN(CC)C(=O)C1=C(C)NC(C)=C(C(=O)OCCCCCc2ccccc2)C1c1ncc([N+](=O)[O-])n1C (stereo not drawn) | 2 (≈ 1.05 µg/mL) | 24 |
| CCCCOC(=O)C1=C(C)NC(C)=C(C(=O)N(CC)CC)C1c1ncc([N+](=O)[O-])n1C (stereo not drawn) | 1 (≈ 0.434 µg/mL) | 8.57 |
| CCN(CC)C(=O)C1=C(C)NC(C)=C(C(=O)OCc2ccccc2)C1c1ncc([N+](=O)[O-])n1C (stereo not drawn) | 1 (≈ 0.468 µg/mL) | 4.2 |
| CCN(CC)C(=O)C1=C(C)NC(C)=C(C(=O)OCCCc2ccccc2)C1c1ncc([N+](=O)[O-])n1C (stereo not drawn) | 1 (≈ 0.496 µg/mL) | 2.7 |
| CCCOC(=O)C1=C(C)NC(C)=C(C(=O)N(CC)CC)C1c1ncc([N+](=O)[O-])n1C (stereo not drawn) | 2 (≈ 0.839 µg/mL) | 12 |
| CCN(CC)C(=O)C1=C(C)NC(C)=C(C(=O)OC)C1c1ncc([N+](=O)[O-])n1C (stereo not drawn) | > 500 | 32.2 |
| CCN(CC)C(=O)C1=C(C)NC(C)=C(C(=O)OC(C)C)C1c1ncc([N+](=O)[O-])n1C (stereo not drawn) | > 500 | 18.8 |
| CCN(CC)C(=O)C1=C(C)NC(C)=C(C(=O)OCCc2ccccc2)C1c1ncc([N+](=O)[O-])n1C (stereo not drawn) | 1 (≈ 0.482 µg/mL) | 2.4 |
| CCN(CC)C(=O)C1=C(C)NC(C)=C(C(=O)OCCCCc2ccccc2)C1c1ncc([N+](=O)[O-])n1C (stereo not drawn) | 2 (≈ 1.02 µg/mL) | 3.5 |
| CCOC(=O)C1=C(C)NC(C)=C(C(=O)N(CC)CC)C1c1ncc([N+](=O)[O-])n1C (stereo not drawn) | 250 (≈ 101 µg/mL) | 29.7 |
| NNC(=O)c1ccncc1 [ISONIAZID] | 1 (≈ 0.137 µg/mL) |  |
| COC(=O)C1=C(C)NC(C)=C(C(=O)OC)C1c1ccccc1[N+](=O)[O-] [NIFEDIPINE] |  | 0.00107 |
| CO[C@H]1/C=C/O[C@@]2(C)Oc3c(C)c(O)c4c(O)c(c(/C=N/N5CCN(C)CC5)c(O)c4c3C2=O)NC(=O)/C(C)=C\C=C\[C@H](C)[C@H](O)[C@@H](C)[C@@H](O)[C@@H](C)[C@H](OC(C)=O)[C@@H]1C [RIFAMPIN] | 1 (≈ 0.823 µg/mL) |  |
